Data reported in ChEMBL document CHEMBL1133019, “Synthesis, spectroscopy, and cytotoxicity of glycosylated acetogenin derivatives as promising molecules for cancer therapy” (J Med Chem, 2000).
“And” between values parts separate entries of the source, which are not always exact repeats. Identical values can stand only once.

Legend:
[1] = test system: L1210; assay: Cell Cycle inhibition against mouse lymphocytic leukemia cells (L1210) at 10 uM; format: functional
Procedure, shortened: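 L1210 cells cultured 24 h with compound, alongside a compound-free control flask; BrdU added after 15 min. Cells ethanol-permeabilized, stained with rat anti-BrdU then FITC goat secondary, counterstained with propidium iodide, analysed by flow cytometry. Percentage of cells in each cell-cycle phase calculated from histograms.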

[2] = Cytotoxic activity against human epidermoid carcinoma cells (KB); format: functional
Procedure, shortened: (§1)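 Adherent monolayers seeded 24 h before treatment; 3-fold serial dilutions added; 72 h at 37 °C, humidified 5% CO2. Cells formol-fixed, methylene blue stained, washed, dye released with 0.1 M HCl, absorbance at 620 nm. Proliferation as % of acetogenin-free control; EC50 (50% growth inhibition) read from dose-response curves.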

[3] = test system: L1210; assay: Cytotoxic activity against mouse lymphocytic leukemia cells (L1210); format: functional, cell-based
Procedure, shortened: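 L1210 in RPMI 1640 with 10% FBS, 2 mM L-glutamine, penicillin/streptomycin; doubling time about 13 h. Exponentially growing cells (1 × 10^4/well) exposed 72 h at 37 °C to drug dilutions prepared from DMSO solutions in medium. Coulter counter cell counts, triplicates, as % of triplicate controls; IC50 from residual cells vs concentration on semilog scale.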

[4] = test system: Vero; assay: Cytotoxic activity against african green monkey (Cercopithecus aethiops) kidney epithelial cells (VERO); format: functional, cell-based; conditions: Chlorocebus sabaeus; procedure, shortened: as §1

Compound	inhibition at 10 µM [1] [%]	EC50 [2] [nM]	EC50 ([3]; l1210)	EC50 [4] [nM]	EC50 ([3]; Mus musculus, L1210) [nM]
CCCCCC[C@H](O)CCC[C@H](OC[C@H]1O[C@@H](O)[C@H](O)[C@@H](O)[C@@H]1O)[C@H]1CC[C@H]([C@H]2CC[C@H]([C@H](O)CCCCCCCCCCCCC3C[C@H](C)OC3=O)O2)O1 (some centres not stated)	54	9	10 nM and 80 nM	–	–
CCCCCC[C@@H](CCC[C@H](OC(C)=O)[C@H]1CC[C@H]([C@H]2CC[C@H]([C@@H](CCCCCCCCCCCCC3=C[C@H](C)OC3=O)OC(C)=O)O2)O1)OC[C@H]1O[C@@H](OC(C)=O)[C@H](OC(C)=O)[C@@H](OC(C)=O)[C@@H]1OC(C)=O	–	0.96	–	20	300
CCCCCC[C@H](O)CCC[C@H](OC[C@H]1O[C@@H](O)[C@H](O)[C@@H](O)[C@@H]1O)[C@H]1CC[C@H]([C@H]2CC[C@H]([C@@H](CCCCCCCCCCCCC3=C[C@H](C)OC3=O)OC[C@H]3O[C@@H](O)[C@H](O)[C@@H](O)[C@@H]3O)O2)O1	–	1050	–	1050	10000
CCCCCC[C@H](O)CCC[C@H](OC[C@H]1O[C@@H](OCc2ccccc2)[C@H](OCc2ccccc2)[C@@H](OCc2ccccc2)[C@@H]1OCc1ccccc1)[C@H]1CC[C@H]([C@H]2CC[C@H]([C@H](O)CCCCCCCCCCCCC3=C[C@H](C)OC3=O)O2)O1	–	–	–	–	50
CCCCCC[C@@H](CCC[C@H](OC(C)=O)[C@H]1CC[C@H]([C@H]2CC[C@H]([C@@H](CCCCCCCCCCCCC3=C[C@H](C)OC3=O)OC(C)=O)O2)O1)OC[C@H]1O[C@@H](O)[C@H](O)[C@@H](O)[C@@H]1O	–	11	–	340	17
CCCCCC[C@H](O)CCC[C@H](O)[C@H]1CC[C@H]([C@H]2CC[C@H]([C@@H](CCCCCCCCCCCCC3=C[C@H](C)OC3=O)OC[C@H]3O[C@H](OCc4ccccc4)[C@H](OCc4ccccc4)[C@@H](OCc4ccccc4)[C@@H]3OCc3ccccc3)O2)O1	65	–	–	–	–
CCCCCC[C@H](O)CCC[C@H](O)[C@H]1CC[C@H]([C@H]2CC[C@H]([C@H](O)CCCCCCCCCCCCC3C[C@H](C)OC3=O)O2)O1 (some centres not stated)	–	0.24	–	16	< 0.25
CCCCCC[C@H](O)CCC[C@H](O)[C@H]1CC[C@H]([C@H]2CC[C@H]([C@H](O)CCCCCCCCCCCCC3=C[C@H](C)OC3=O)O2)O1 [SQUAMOCIN]	–	0.24	–	16	< 0.25
CC[C@]1(O)C[C@@H]2CN(CCc3c([nH]c4ccccc34)[C@@](C(=O)OC)(c3cc4c(cc3OC)N(C)[C@H]3[C@@](O)(C(=O)OC)[C@H](OC(C)=O)[C@]5(CC)C=CCN6CC[C@]43[C@@H]65)C2)C1 [VINBLASTINE]	–	1.2	–	< 3700	–
